Calls of active or inactive are those of the source. The rule behind the calls is not given here.
How the values were obtained:
mTOR/FKBP12A/FKBP12B = mTOR/FKBP12A/FKBP12B (Homo sapiens, UniProt P42345+P62942+P68106); assay: Inhibition of full length recombinant human mTOR/FKBP12; format: protein-complex assay
[1] = biological target: Phosphatidylinositol 4,5-bisphosphate 3-kinase catalytic subunit gamma isoform (Homo sapiens) (UniProt P48736); assay: Inhibition of full length recombinant human PI3K p120gamma at 1 uM relative to control
Procedure, shortened: (§1)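 Eurofins KinaseProfiler panel with compound at a single 1 μM concentration. ATP at the Km of each kinase. Result is % inhibition, mean of two independent experiments.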

[2] = biological target: PI3K p110 beta/p85 beta (Mus musculus) (UniProt Q8BTI9+O08908); assay: Inhibition of full length recombinant mouse PI3K p110beta/p85beta at 1 uM relative to control; format: protein-complex assay; procedure, shortened: as §1
[3] = biological target: PI3K p110 beta/p85 alpha (Mus musculus) (UniProt P26450+Q8BTI9); assay: Inhibition of full length recombinant mouse PI3K p110beta/p85alpha at 1 uM relative to control; format: protein-complex assay; procedure, shortened: as §1
[4] = system: PI3-kinase p110-alpha/p85-alpha (Homo sapiens), P27986+P42336 [E542K]; assay: Inhibition of full length recombinant human p85alpha/PI3K p110alpha E542K mutant at 1 uM relative to control; procedure, shortened: as §1
[5] = system: PI3-kinase p110-alpha/p85-alpha (Homo sapiens), P27986+P42336 [H1047R]; assay: Inhibition of full length recombinant human p85alpha/PI3K p110alpha H1047R mutant at 1 uM relative to control; procedure, shortened: as §1
MCF7 = assay: Cell cycle arrest in human MCF7 cells assessed as accumulation at G0/G1 phase at 0.25 to 0.5 uM after 24 hrs by propidium iodide-staining based flow cytometric analysis; format: functional
Procedure, shortened: (§2)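 Cells were seeded at 5 × 10^5 cells/mL. At 24 h after plating they were treated with increasing concentrations for 24 h, washed in PBS, and fixed in ice-cold 70% ethanol for at least 24 h. They were stained with propidium iodide plus RNase A for 30 min at 37 °C and analysed by flow cytometry for phase distribution.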

SiHa [6] = assay: Cell cycle arrest in human SiHa cells assessed as decrease in S-phase at 0.25 to 0.5 uM after 24 hrs by propidium iodide-staining based flow cytometric analysis; format: functional; procedure, shortened: as §2
HeLa = assay: Cell cycle arrest in human HeLa cells assessed as accumulation at G0/G1 phase at 0.5 to 1 uM after 24 hrs by propidium iodide-staining based flow cytometric analysis; format: functional; procedure, shortened: as §2
SiHa [7] = assay: Induction of autophagy in human SiHa cells assessed as increase in LC3-2 level at 0.5 to 1 uM after 48 hrs by Western blot analysis; format: functional, cell-based
Procedure, shortened: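 Cells treated with test agents at several concentrations for 2 days (48 h). LC3B-II detected by Western blot on lysates, with β-actin as internal control. Membranes blocked in 5% skim milk, primary antibodies at 4 °C overnight, peroxidase-conjugated anti-mouse or anti-rabbit IgG secondary, ECL detection.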

MDA-MB-231 = assay: Induction of autophagy in human MDA-MB-231 cells assessed as increase in LC3-2 puncta level after 48 hrs by immunofluorescence staining based microscopic analysis; format: functional, cell-based
Procedure, shortened: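 Cells seeded on glass coverslips in complete 1640 or DMEM and incubated with inhibitors at different concentrations for 48 h. Fixed in 4% paraformaldehyde, permeabilized with 0.15% Triton X-100, blocked in 4% BSA/PBS for 1 h at room temperature. Anti-LC3B (1:200) overnight, then FITC-conjugated secondary, DAPI nuclear stain. LC3B-II puncta viewed by fluorescence microscopy.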

Homo sapiens [8] = species on record: Homo sapiens; assay: Inhibition of mTORC1 in human MDA-MB-231 cells assessed as reduction in 4E-BP1 phosphorylation at Ser65 residues at 0.25 to 0.5 uM by Western blot analysis; format: cell-based
Procedure, shortened: (§3)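 Cells treated with the indicated concentrations, then whole-cell lysates immunoblotted. mTORC1 activity read as S6 and 4E-BP1 phosphorylation; mTORC2 activity read as AKT Ser473 phosphorylation. Blocking in 5% skim milk, primary antibodies at 4 °C overnight, peroxidase-conjugated secondary, ECL detection.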

Homo sapiens [9] = species on record: Homo sapiens; assay: Inhibition of mTORC1 in human T47D cells assessed as reduction in S6 phosphorylation at Ser 240/244 residues at 0.25 to 0.5 uM by Western blot analysis; format: cell-based; procedure, shortened: as §3
Homo sapiens [10] = species on record: Homo sapiens; assay: Inhibition of mTORC2 in human T47D cells assessed as reduction in AKT phosphorylation at Ser473 residues at 0.25 to 0.5 uM by Western blot analysis; format: cell-based
Procedure, shortened: (§4)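 Cells exposed to a range of compound concentrations; whole-cell lysates immunoblotted for phospho-AKT (Ser473) as the mTORC2 readout, alongside S6 and 4E-BP1 phosphorylation for mTORC1. Membranes blocked in 5% skim milk, primary antibodies overnight at 4 °C, peroxidase-conjugated anti-mouse or anti-rabbit IgG secondary, ECL detection. Rapamycin as comparator.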

Homo sapiens [11] = species on record: Homo sapiens; assay: Inhibition of mTORC2 in human MDA-MB-231 cells assessed as reduction in AKT phosphorylation at Ser473 residues at 0.25 to 0.5 uM by Western blot analysis; format: cell-based; procedure, shortened: as §4
Homo sapiens [12] = species on record: Homo sapiens; assay: Inhibition of mTORC2 in human SiHa cells assessed as reduction in AKT phosphorylation at Ser473 residues at 0.25 to 0.5 uM by Western blot analysis; format: cell-based; procedure, shortened: as §4
T47D [13] = assay: Antitumor activity against human T47D cells xenografted in BALB/c nude mouse assessed as decrease in tumor growth at 30 mg/kg, po administered via gavage after 3 weeks relative to control; format: functional; settings: 504 h, read-out: TGI
T47D [14] = assay: Antitumor activity against human T47D cells xenografted in BALB/c nude mouse assessed as decrease in tumor growth at 15 mg/kg, po administered via gavage after 3 weeks relative to control; format: functional; settings: 504 h, read-out: TGI
Mus musculus = assay: Down regulation of 4E-BP1 phosphorylation at Ser65 residues in human T47D cells xenografted in BALB/c nude mouse administered via oral gavage after 3 weeks by hematoxylin and eosine staining based light microscopic assay; format: functional, cell-based
Procedure, shortened: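 Tumours from the oral 3-week T-47D xenograft study were formalin-fixed, paraffin-embedded and cut into 5 μm sections. Sections were deparaffinized, rehydrated and incubated overnight at 4 °C with phospho-specific primary antibody at 1:100. Biotin secondary was applied for 1 h at room temperature, then ABC-peroxidase/DAB with hematoxylin counterstain. Sections were viewed by light microscopy.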

[15] = Oral bioavailability in Sprague-Dawley rat at 20 mg/kg administered as single dose by HPLC analysis; format: ADME, organism-based; settings: in vivo
Procedure, shortened: (§5)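 Rats fasted overnight, then given a single 20 mg/kg dose either iv or po. Blood collected and centrifuged immediately to obtain plasma. Plasma drug levels measured by HPLC, and pharmacokinetic parameters derived from both routes.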

[16] = MRT (0 to infinity) in Sprague-Dawley rat at 20 mg/kg, iv administered as single dose by HPLC analysis; format: ADME, organism-based; settings: in vivo; procedure, shortened: as §5
[17] = Clearance in Sprague-Dawley rat at 20 mg/kg, iv administered as single dose by HPLC analysis; format: ADME, organism-based; settings: in vivo
Procedure, shortened: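 Rats fasted overnight, then given one 20 mg/kg dose either iv or po. Blood was collected and centrifuged at once to obtain plasma. Plasma drug levels were measured by HPLC, and PK parameters were derived from the concentration-time data.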

Chain of Phosphatidylinositol 4,5-bisphosphate 3-kinase catalytic subunit gamma isoform (Homo sapiens) (P48736 whole entry, looked up, canonical isoform): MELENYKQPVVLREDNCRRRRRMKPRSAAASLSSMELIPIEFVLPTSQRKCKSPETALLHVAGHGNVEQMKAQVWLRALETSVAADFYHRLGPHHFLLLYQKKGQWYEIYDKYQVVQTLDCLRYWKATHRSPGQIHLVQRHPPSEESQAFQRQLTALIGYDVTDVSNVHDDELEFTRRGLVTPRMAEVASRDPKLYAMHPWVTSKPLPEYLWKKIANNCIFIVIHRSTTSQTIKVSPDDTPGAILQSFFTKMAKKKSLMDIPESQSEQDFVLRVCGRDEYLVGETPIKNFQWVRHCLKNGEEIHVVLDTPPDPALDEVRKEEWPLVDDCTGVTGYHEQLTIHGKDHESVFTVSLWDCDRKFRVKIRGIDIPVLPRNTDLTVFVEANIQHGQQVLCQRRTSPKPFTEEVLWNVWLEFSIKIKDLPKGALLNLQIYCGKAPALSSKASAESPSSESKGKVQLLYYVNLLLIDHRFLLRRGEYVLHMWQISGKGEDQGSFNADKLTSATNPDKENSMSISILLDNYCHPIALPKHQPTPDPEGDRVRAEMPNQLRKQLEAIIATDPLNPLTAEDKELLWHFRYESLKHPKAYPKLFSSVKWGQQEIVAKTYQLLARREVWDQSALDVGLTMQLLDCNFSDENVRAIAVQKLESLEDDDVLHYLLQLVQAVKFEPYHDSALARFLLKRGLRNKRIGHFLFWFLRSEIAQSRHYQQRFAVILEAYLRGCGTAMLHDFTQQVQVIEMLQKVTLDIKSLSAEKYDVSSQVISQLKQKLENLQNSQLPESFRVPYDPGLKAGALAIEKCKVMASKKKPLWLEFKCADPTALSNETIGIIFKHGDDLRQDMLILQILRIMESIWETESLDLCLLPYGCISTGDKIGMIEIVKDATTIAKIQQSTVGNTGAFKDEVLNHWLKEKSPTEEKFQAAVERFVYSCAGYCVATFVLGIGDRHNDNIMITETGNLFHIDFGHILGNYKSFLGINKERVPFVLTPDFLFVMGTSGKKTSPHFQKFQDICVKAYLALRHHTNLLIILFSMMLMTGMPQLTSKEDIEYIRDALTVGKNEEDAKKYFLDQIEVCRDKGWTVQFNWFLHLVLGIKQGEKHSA
Chain of mTOR/FKBP12A/FKBP12B (P62942 2-108 limits assumed, other chains not shown): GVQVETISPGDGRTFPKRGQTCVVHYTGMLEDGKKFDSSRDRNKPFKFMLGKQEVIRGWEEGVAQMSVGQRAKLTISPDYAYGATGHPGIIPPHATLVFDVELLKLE
Chain of mTOR/FKBP12A/FKBP12B (P68106 whole entry, other chains not shown, canonical isoform): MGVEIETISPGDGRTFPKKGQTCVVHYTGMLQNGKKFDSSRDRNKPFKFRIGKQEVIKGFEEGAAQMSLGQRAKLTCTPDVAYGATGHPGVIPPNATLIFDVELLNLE

## N#CCN1CCC(n2c(=O)cnc3cnc4ccc(-c5ccc(N)nc5)cc4c32)CC1
mTOR/FKBP12A/FKBP12B
  IC50: 8 nM
[1]
  inhibition: 4%
[2]
  inhibition: 8%
[3]
  inhibition: 5%
[4]
  inhibition: 11%
[5]
  inhibition: 2%
MCF7
  Activity: Active
SiHa [6]
  Activity: Active
HeLa
  Activity: Active
SiHa [7]
  Activity: Active
MDA-MB-231
  Activity: Dose-dependent effect
Homo sapiens [8]
  inhibition: Active
Homo sapiens [9]
  inhibition: Active
Homo sapiens [10]
  inhibition: Active
Homo sapiens [11]
  inhibition: Active
Homo sapiens [12]
  inhibition: Active
T47D [13]
  inhibition in vivo at 30 mg/kg: 75.6%
T47D [14]
  inhibition in vivo at 15 mg/kg: 63.2%
Mus musculus
  Activity: Dose-dependent effect
[15]
  bioavailability: 43.5%
[16]
  MRT inf: 11.6 h
[17]
  clearance: 25.5 mL/min/kg

Source: ChEMBL document CHEMBL4020823, “Highly Selective, Potent, and Oral mTOR Inhibitor for Treatment of Cancer as Autophagy Inducer” (J Med Chem, 2018)
